Compounds with a hit are over-represented: about 4.1% of the library has one in this group of screens.
MEKK3 PB1 HTS: modulators of MEKK3-MEK5 PB1 binding, primary screen, biochemical, wildtype MEKK3, multiplex bead flow cytometry, Alexa488-MEK5; 1.4% of 290,000 active; binding response (% of control), % at 10 µM; bead-based flow cytometry, Alexa488-MEK5 binding to MEKK3; actives lie on both sides; 0 = blocked by unlabeled MEK5, 100 = vehicle; Mitogen-activated protein kinase kinase kinase 3 (Homo sapiens), Q99759; AID 1529, 2009;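 active means binding response more than 3 SD above or below the average of its plate-row segment, actives on both sides; inconclusive means wells at one plate position flagged as instrument error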;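 further: Alexa488 bead fluorescence after subtracting the streptavidin-only scavenger bead signal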
Target sequence (Q99759 whole entry, looked up): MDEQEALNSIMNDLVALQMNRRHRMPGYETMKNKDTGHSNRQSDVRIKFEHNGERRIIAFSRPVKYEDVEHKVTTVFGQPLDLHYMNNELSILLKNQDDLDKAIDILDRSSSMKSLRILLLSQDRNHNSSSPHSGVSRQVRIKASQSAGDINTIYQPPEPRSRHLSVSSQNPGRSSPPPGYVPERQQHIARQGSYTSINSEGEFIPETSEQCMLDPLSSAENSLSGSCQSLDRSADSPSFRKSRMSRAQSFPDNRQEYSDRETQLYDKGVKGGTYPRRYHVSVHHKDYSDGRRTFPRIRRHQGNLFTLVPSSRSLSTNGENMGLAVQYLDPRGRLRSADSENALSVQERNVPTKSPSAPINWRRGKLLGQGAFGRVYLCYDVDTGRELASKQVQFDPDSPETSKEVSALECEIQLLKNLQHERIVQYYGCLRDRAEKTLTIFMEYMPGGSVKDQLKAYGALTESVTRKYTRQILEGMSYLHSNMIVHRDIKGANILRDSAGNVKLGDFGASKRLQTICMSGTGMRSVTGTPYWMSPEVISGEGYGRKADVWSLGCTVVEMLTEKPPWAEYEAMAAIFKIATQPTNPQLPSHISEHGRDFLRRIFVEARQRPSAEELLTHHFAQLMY
MEKK2wt PB1 HTS: modulators of MEK5 binding to wildtype MEKK2, primary screen, biochemical, multiplex bead flow cytometry, Alexa488-MEK5; Mitogen-activated protein kinase kinase kinase 2 (Homo sapiens), Q9Y2U5; 1.1% of 290,000 active; Alexa488-MEK5 binding to MEKK2 WT; actives lie on both sides; binding response (% of control), % at 10 µM; in the data active means binding response below about 67% or above about 130%; inconclusive means no clear call, values can overlap the other calls; inactive means in between
DNA FID counter: compounds displacing fluorescent DNA intercalator, primary screen, artefact control for HCV NS3 helicase inhibitor project, biochemical, FID fluorescence | inhibition, % at 7.9 µM | 0.17% of 290,000 active | DNA fluorescent intercalator displacement; in the data active means inhibition above about 37%;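 further: 0% = vehicle and 100% = reference compound; higher means more ethidium bromide displaced from hairpin DNA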
T cruzi inh: inhibitors of intracellular T. cruzi growth, primary screen, luminescence, NIH3T3 host cells; 1.4% of 300,000 active; AID 1885, 2009; inhibition, % (concentration not given with the values); T. cruzi beta-gal in NIH3T3, 90 h;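 active means mean inhibition across valid replicates above about 55%, limit read from the data; inconclusive means mean below that limit but half or more replicates reach it; inactive means mean below it, under half of replicates reach it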;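 further: signal also drops with host cell toxicity which is not excluded here; 0% = plate median of DMSO wells and 100% = zero luminescence signal; higher percent means less beta-gal luminescence so fewer parasites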
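compound dosing = single 50 nL compound addition per well in DMSO | material = NIH/3T3 host cells with β-galactosidase reporter T. cruzi | input = 5,000 host fibroblasts per well | timing = ≥90 h infection period, 3 h prior cell attachment | read-out basis = percent inhibition of parasite-derived β-gal signal | detection = GalScreen β-gal luminescence, detergent lysis, 60 min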
NS3 helicase inh: inhibitors of HCV NS3 helicase, primary screen, biochemical, Cy5 molecular beacon fluorescence. 0.56% of 290,000 active. AID 1800, 2009. Hepatitis C virus NS3 helicase. inhibition, % at 10.9 µM. NS3 helicase DNA unwinding;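 active means inhibition above the mean of all tested compounds plus 3 SD, set per campaign, cut at about 35% in these data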;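 further: 0% = DMSO wells and 100% = thioflavine S control wells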
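assay system = NS3 helicase fragment of HCV | buffer or medium = MOPS pH 6.5, MgCl2, DTT, Tween20, BSA | timing = 60 min unwinding reaction at 25 °C after ATP addition | signal = Cy5 beacon fluorescence read at start and 1 h | read-out basis = % inhibition of unwinding | control set = low DMSO, high thioflavine S at 110 µM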
MEKK2mut PB1 HTS: MEK5 binding signal on mutant MEKK2 PB1, primary screen, biochemical, multiplex bead flow cytometry, Alexa488-MEK5 | Alexa488-MEK5 binding to MEKK2 mutant | percent response, % at 10 µM | 0.35% of 290,000 active | AID 1530, 2009; in the data active means percent response above about 24%, passing the limit was not always enough
* hit, by the source's call; ? = inconclusive; . = no result given; [ ] = remark or other dose.

SMILES | MEKK3 PB1 HTS | MEKK2wt PB1 HTS | DNA FID counter | T cruzi inh | NS3 helicase inh | MEKK2mut PB1 HTS
O=C1NN(c2cccc(Br)c2)C(=O)/C1=C/c1ccc(-c2cc([N+](=O)[O-])ccc2O)o1 | 36.0*[inhibitor] | 29.0*[inhibitor] | -0.1 | -0.4 | 18.1 | -15.0
Cc1cc(-c2nn(-c3ccccc3F)cc2CN2CCC(C(N)=O)CC2)c(C)s1 | 99.0 | 114.0 | 12.9 | -8.4 | -4.9 | 7.0
N/C(=N\OC(=O)N1c2ccccc2Sc2ccccc21)c1ccccc1 | 98.0 | 97.0 | -2.9 | 82.4* | 11.8 | -1.0
COc1ccc(CCN(C)C(=O)CCc2nnc(-c3ccccc3)o2)cc1OC | 94.0 | 7.0* | -19.1 | 4.6 | -3.8 | -12.0
COc1ccc(C2=NCC(CSc3nnc(-c4ccc5c(c4)OCO5)o3)S2)cc1 (configuration not stated) | 102.0 | 103.0 | -7.3 | 56.9* | -21.7 | 2.0
Cc1ccccc1C(=O)c1cccn1CC(=O)NC(C)c1ccc2c(c1)OCCO2 (configuration not stated) | 104.0 | 110.0 | -30.5 | -10.3 | -5.2 | 5.0
Cc1cccc(N2CCN(c3nc(C)cc(C)c3C#N)CC2C)c1 (configuration not stated) | 104.0 | 102.0 | -2.6 | 65.2* | 2.4 | 0.0
S=C(Nc1ccccc1Cl)N(Cc1ccccc1)Cc1cccnc1 | 107.0 | 109.0 | -16.3 | 61.5* | 0.0 | 4.0
CN1\C(=C/C=C/C=C/C=[N+](C)C)C(C)(C)c2ccccc21 | 89.0 | -3.0* | -10.0 | 51.0 | 29.0 | -23.0
COc1ccccc1NC(=S)N(Cc1ccc(C)cc1)Cc1cccnc1 | 103.0 | 97.0 | -21.3 | 16.9 | -1.8 | 3.0
O=C(C1=C[C@H](c2csc3ccccc23)C[C@H](OCc2ccc(CO)cc2)O1)N1CCN(Cc2ccccc2)CC1 | 109.0 | 112.0 | -16.6 | 47.5 | -24.8 | 9.0
COc1ccccc1NC(=O)C(C)OC(=O)CCCOc1ccccc1 (configuration not stated) | . | . | . | -16.0 | . | .
COc1ccc2nc(NC(=O)CSc3n[nH]c(N)n3)sc2c1 | . | . | . | -17.0 | . | .
CC(=O)OCC(=O)[C@@]12OC3(CCCC3)O[C@@H]1C[C@H]1[C@@H]3CCC4=CC(=O)C=C[C@]4(C)[C@@]3(F)[C@@H](O)C[C@@]12C | 85.0 | -3.0* | -43.4 | 14.7 | -15.7 | 3.0
O=C(NCCCN1CCCCC1)c1ccc2c(c1)NC(=O)c1ccccc1S2 | 96.0 | 105.0 | 25.1 | 7.6 | -36.9 | 5.0
Cc1ccc2cc3cc(C(=O)N(CC(=O)NC4CCCC4)c4cccc(C)c4C)sc3nc2c1 | 94.0 | 87.0 | -0.6 | 58.1* | 13.8 | -11.0
CSc1ccccc1NC(=O)CN(C)C(=O)C1CCN(C(=O)Nc2ccccc2)CC1 | . | . | . | 2.4 | . | .
COc1ccc(NC(=O)CCN2CCN(C/C=C/c3ccccc3)CC2)cc1 | 105.0 | 111.0 | 11.8 | 56.6* | -7.5 | 0.0
Cc1cc2cc(CN3C(=O)c4ccccc4C3=O)ccc2n1C | 97.0 | 94.0 | -7.8 | 83.0* | -17.2 | -1.0
COc1ccccc1NS(=O)(=O)c1cc(NC(=O)Nc2cccc(C)c2)ccc1N1CCCCC1 | 107.0 | 120.0 | 4.3 | 59.9* | -17.9 | 1.0
O=S(=O)(Nc1cccc2cccnc12)c1ccccc1 | 102.0 | 96.0 | -8.0 | 10.7 | 0.5 | 1.0
COc1ccccc1NS(=O)(=O)c1cccc(NC(=O)c2sc3ccccc3c2Cl)c1 | 104.0 | 94.0 | 3.3 | 77.8* | 4.6 | -4.0
COc1ccc(C=C2C=C(C(C)(C)C)C(=O)C(C(C)(C)C)=C2)cc1OC | 82.0 | 72.0 | -30.2 | 75.4* | 10.5 | -6.0
CCCCn1nc(C(=O)Nc2nc3c(s2)CCCC3)c2ccccc2c1=O | 93.0 | 103.0 | -13.3 | 56.1* | -22.1 | -3.0
CCNC(=O)c1ccc2c(c1)C1C3CCC(C3)C1C(c1ccccc1)N2 (configuration not stated) | 102.0 | 98.0 | 95.9* | 22.3 | -6.7 | -3.0
SMILES | MEKK3 PB1 HTS | MEKK2wt PB1 HTS | DNA FID counter | T cruzi inh | NS3 helicase inh | MEKK2mut PB1 HTS
CCc1cccc(NC(=O)CNC(=O)N2CC(=O)Nc3ccccc32)c1 | 102.0 | 103.0 | -15.1 | 6.4 | 4.9 | 0.0
CCC(C)NC(=O)CNC(=S)N(Cc1ccccc1)Cc1cccnc1 (configuration not stated) | 95.0 | 95.0 | -30.9 | 49.9 | 9.8 | -1.0
Oc1[nH]c2ccc(Br)cc2c1N=NC(=S)NCC1CCCO1 (configuration not stated) | 94.0 | 93.0 | 0.4 | 59.8* | 32.4 | -1.0
O=C(c1cccc(S(=O)(=O)Nc2ccc(Br)cc2)c1)N1CCCC1 | . | . | . | 10.9 | . | .
Cc1cc(C(=O)NNc2ccccc2F)no1 | 96.0 | 95.0 | -4.3 | 60.9* | -1.6 | -1.0
O=C(Nc1ccccc1F)c1ccc(-n2cncn2)nc1 | . | . | 2.8 | 14.0 | 9.4 | .
Cc1c([N+](=O)[O-])cnc(Sc2ccccc2)c1[N+](=O)[O-] | . | . | . | 4.9 | . | .
O=C(NCCc1ccco1)C(=O)NCC1OCCCN1S(=O)(=O)c1cc(F)ccc1F (configuration not stated) | 108.0 | 115.0 | -21.1 | -2.1 | 7.6 | 11.0
O=C(Nc1nnc(-c2ccco2)s1)c1ccccc1 | 95.0 | 94.0 | -1.6 | -11.0 | 11.3 | -5.0
O=c1c(-c2ccc(Cl)cc2)cnc2n1CCS2 | 95.0 | 99.0 | -2.6 | 2.4 | 8.0 | -4.0
CCCCN(C(=O)c1cc(S(=O)(=O)N2CCCCCC2)ccc1OC)c1ccccc1 | . | . | . | 16.7 | . | .
Cc1c(Cl)ccc2c(C(=O)NCCCn3nccc3C)cc(-c3ccccn3)nc12 | 95.0 | 98.0 | -40.3 | 16.9 | -16.1 | -6.0
CS(=O)(=O)c1cccc(NC(=O)c2ccc(Cl)c(Cl)c2)c1 | 97.0 | 99.0 | -2.3 | 57.7* | 3.7 | 0.0
CS(=O)(=O)c1ccc(C(=O)Nc2cc(S(C)(=O)=O)ccc2Cl)cc1 | 93.0 | 109.0 | 1.0 | -10.7 | -1.6 | 5.0
COc1ccc2sc(/C=C/c3ccccc3O)[n+](C)c2c1 | 94.0 | 4.0* | -6.1 | . | -36.4 | 19.0
Cc1cc(C(=O)CCl)c(C)n1CCc1ccc(Cl)cc1 | 97.0 | 97.0 | -11.0 | 61.6* | -4.9 | -6.0
